High-throughput results as filed in PubChem BioAssay.
Hck Nef HTS = blocks Nef-activated human Hck kinase | P08631 | AID 463187 | Recombinant Hck-YEEI plus Nef, Z-Lyte FRET kinase assay | inhibition, % at 20 µM | 220,000 tested, 0.68% active;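 active = Hck-Nef kinase inhibition above about 50%, limit read from the data; inactive = inhibition below that limit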;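 note: 0% = DMSO with Hck plus Nef and 100% = Hck alone without Nef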
Target sequence (P08631 whole entry, looked up): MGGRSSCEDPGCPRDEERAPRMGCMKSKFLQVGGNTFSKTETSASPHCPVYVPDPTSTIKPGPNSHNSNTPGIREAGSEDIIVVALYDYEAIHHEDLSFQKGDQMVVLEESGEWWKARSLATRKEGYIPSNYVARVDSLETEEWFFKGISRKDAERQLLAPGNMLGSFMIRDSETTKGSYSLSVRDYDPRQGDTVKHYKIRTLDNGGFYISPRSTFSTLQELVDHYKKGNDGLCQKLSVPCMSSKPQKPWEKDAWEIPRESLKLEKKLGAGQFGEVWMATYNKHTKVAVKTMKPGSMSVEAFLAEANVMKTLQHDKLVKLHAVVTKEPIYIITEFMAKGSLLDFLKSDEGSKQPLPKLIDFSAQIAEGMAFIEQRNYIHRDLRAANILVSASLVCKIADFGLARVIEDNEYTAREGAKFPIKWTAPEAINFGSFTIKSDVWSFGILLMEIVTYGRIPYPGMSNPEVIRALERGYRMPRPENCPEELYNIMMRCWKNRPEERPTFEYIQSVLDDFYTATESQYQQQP
Autophagy mod = alters autophagy in cells; MEF GFP-LC3 puncta imaging; test concentration mostly 10 µM; 190,000 tested, 0.98% active; AID 463193; calls only at 10 µM (by protocol);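 active = percentage of spot-positive cells more than 3 SD above its plate mean, without a fluorescence outlier flag or 80% toxicity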;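 note: spot-positive cell cutoff set from DMSO-treated cells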
Mdm2 ligase inh = Mdm2 E3 ligase (human) inhibition. Q00987. cell-based MDM2 ubiquitination luciferase reporter, 2 h; 0 = plate control, 100 = twice control, blank-subtracted. signal enhancement, % at 5 µM. 210,000 tested, 0.11% active;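 active = signal enhancement of 30% or more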;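 note: luminescence tracks abundance of the self-degrading MDM2-luciferase fusion protein; higher signal means inhibition of MDM2 E3 ligase activity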
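Material: Stable MDM2–luciferase fusion reporter cells | Amount: 2000 cells seeded into each well | Dosing: One concentration, 5 µM, with 0.2% DMSO | Incubation: 4 h cell settling then 2 h compound exposure, 37 °C | Measured by: Luciferase luminescence | Read-out basis: % enhancement relative to plate controls after blank subtraction | Benchmarks: Control and blank well means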
Dynein cargo inh = blocks dynein driven cargo transport along microtubules; 3617.4 mouse cells, GR-EGFP nuclear translocation imaging; test concentration mostly 20 µM; stimulated with dexamethasone, 1 µM; active compounds read low; z-score, hits read low; 220,000 tested, 0.47% active; AID 1381;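 active = plate z-score of nuclear minus cytoplasmic receptor signal below a set negative limit, without overly bright fluorescence or cell loss, cut at about -3.5 in these data, passing the limit was not always enough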;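 note: z-score of nuclear minus cytoplasmic ring GR-EGFP intensity difference per well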
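Buffer or medium: Induction medium lacking tetracycline, stripped serum | Also added: Dexamethasone agonist, 1.0 µM final, for 30 min | Timing: 48 h induction, 1 h compound, 30 min dex at 37 °C | Detection: Formaldehyde fixation, Hoechst nuclear stain, 10x automated fluorescence imaging | Measure: Nuclear versus cytoplasmic GR-EGFP signal, averaged per well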
L929 necroptosis = blocks zVAD induced death of L929 cells. AID 1377. 220,000 tested, 0.38% active. L929 zVAD necroptosis rescue, ATP luminescence, 24 h; with zVAD 60 µM. viability rescue, % at 10 µM;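 active = activation, scaled between plate controls, above about 75%, limit read from the data; inactive = activation under that limit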;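 note: 0% = zVAD with DMSO and 100% = DMSO alone without zVAD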
TNF necrop inh = TNF-alpha cell death inhibition in Jurkat FADD-/- cells | Jurkat FADD-/- TNF necroptosis rescue, ATP luminescence, 24 h; 0 = TNF only, 100 = no-TNF cells | activation (protection from cell death), % at 10 µM | 220,000 tested, 0.068% active | AID 463075;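 active = activation, meaning protection from cell death, of at least 50% relative to plate controls; inactive = activation below 50%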;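 note: necroptosis triggered by 40 ng/mL TNF-alpha added together with compound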
Hck Nef conf = Hck-Nef kinase inhibition, confirmation; shares compounds with Hck Nef HTS; Recombinant Hck-YEEI:Nef, Z-Lyte FRET kinase assay; calls only at 10 µM; 1,300 tested, 28% active; AID 463188;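 active = average inhibition of at least 50%, with Z-scores no higher than 3 in both the phospho-tyrosine peptide and fluorescence counterscreens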
An asterisk follows results filed as active; i = inactive; · = not tested or not shown; + = active, no number. This is a sample that favours compounds with a hit; in the whole collection about 2.4% have one here.

SMILES | Hck Nef HTS | Autophagy mod | Mdm2 ligase inh | Dynein cargo inh | L929 necroptosis | TNF necrop inh | Hck Nef conf
Cc1cc(O)ccc1Nc1nc(-c2sc(N)nc2C)cs1 | 62.1* | i | 16.7 | -0.163 | 1.3 | -4.0 | +
COc1ccc(NC(=O)c2ccc(-n3cccn3)c([N+](=O)[O-])c2)cc1 | 1.6 | i | -11.3 | -0.594 | 3.2 | -0.8 | ·
O=C(CN1CCCCCC1)NCc1ccccc1 | -17.3 | i | -7.6 | -0.547 | 0.7 | 0.0 | ·
Cc1cc(C)cc(NC(=O)c2ccc(CSc3nnc(C)s3)cc2)c1 | 100.6* | i | -8.3 | -1.18 | 0.4 | 5.6 | i
Cc1ccc(NC(=O)CCC(=O)N/N=C/c2coc3ccccc3c2=O)cc1 | 64.0* | · | · | -0.972 | 0.2 | 0.5 | +
O=C(OCCN1C(=O)c2ccccc2C1=O)c1cc(S(=O)(=O)N2CCOCC2)ccc1Cl | 1.0 | i | -2.5 | 1.02 | 0.4 | -0.9 | ·
CCOC(=O)c1cc2nc(Nc3ccc(OC)cc3)sc2s1 | 51.4* | i | -15.3 | 0.384 | 0.8 | 6.2 | i
CCN(CC)c1nc2ccccc2nc1-n1nc(C)cc1C | 103.4* | i | -5.4 | 1.44 | 0.1 | 0.4 | i
CC(C)c1ccc(NC(=O)NC2CCN(CC(=O)Nc3cccc4ccccc34)CC2)cc1 | 2.9 | + | -21.9 | 0.466 | 3.5 | -0.1 | ·
N#Cc1c(-c2ccccc2Cl)c2c([nH]c1=O)-c1ccccc1OC2 | 146.1* | · | 3.3 | -0.399 | 3.0 | 3.1 | i
COc1ccc(/C=N/NC(=O)COc2ccccc2-c2ccccc2)cc1 | 0.5 | i | -10.7 | 1.75 | 0.1 | -20.2 | ·
CCOC(=O)c1sc(Nc2ccc(Br)cc2)nc1C | 7.3 | · | -18.3 | -0.419 | 0.7 | 3.1 | ·
Nc1c(C(=O)NCC2CCCO2)sc2nc3c(c(-c4ccco4)c12)CC/C3=C\c1ccco1 (configuration not stated) | 88.3* | i | 6.7 | -0.16 | 4.9 | 2.7 | ·
CC(=O)NC(=O)Nc1sc(=S)n(C)c1C | 2.8 | i | -2.6 | 0.647 | 1.2 | -0.8 | ·
CC(C)=CCN1CCN(C/C(Cl)=C/c2ccccc2)CC1CCO (configuration not stated) | 8.7 | · | -12.2 | -0.201 | -0.7 | 1.8 | ·
CN1C/C(=C/c2cccnc2)C(=O)/C(=C/c2cccnc2)C1 | 4.3 | i | · | -5.94* | -0.7 | 79.6* | ·
Cc1cc(C)c(Nc2cc(S(=O)(=O)O)c(N)c3c2C(=O)c2ccccc2C3=O)c(C)c1 | 84.4* | i | -24.7 | 0.725 | 0.0 | -5.9 | +
COC(=O)CCSC(=S)N1CCOCC1 | 20.9 | · | -16.2 | -0.172 | -0.3 | 2.4 | ·
CN(C(=O)Cc1c(C(=O)O)n(C)c2ccccc12)c1ccc(F)cc1 | 11.7 | i | -19.1 | 0.0926 | 0.6 | 0.2 | ·
N#Cc1c(N)n(CCc2ccc(F)cc2)c2nc3ccccc3nc12 | 8.7 | i | -4.0 | -0.796 | -0.1 | 0.5 | ·
COc1cccc(CN2CCN(Cc3nc(C(C)C)cs3)CC2CCO)c1 (configuration not stated) | 20.4 | i | -8.5 | -1.11 | 1.9 | -0.3 | ·
O=C(/C=C/c1ccc(S(=O)(=O)NCc2ccco2)cc1)NCc1cccc(Cl)c1 | 3.8 | i | 2.3 | 0.744 | 1.2 | 3.4 | ·
COC(=O)c1ccccc1NC(=O)c1ccc2c(c1)C(=O)N(Cc1ccco1)C2=O | 58.5* | i | · | 0.178 | 0.3 | -0.7 | i
O=C(CSc1ncn[nH]1)NC1CC2CCC1C2 (configuration not stated) | -0.9 | + | -10.1 | 1.11 | -0.4 | -0.2 | ·
CCC(=O)Nc1cccc(NC(=S)NC(=O)c2ccc(Cl)cc2Cl)c1 | 1.8 | i | -3.2 | -0.0908 | 0.7 | 0.2 | ·
SMILES | Hck Nef HTS | Autophagy mod | Mdm2 ligase inh | Dynein cargo inh | L929 necroptosis | TNF necrop inh | Hck Nef conf
COc1ccccc1NS(=O)(=O)c1cccc(NC(=O)c2sc3ccccc3c2Cl)c1 | 154.2* | i | -2.0 | 0.601 | 3.7 | -2.7 | i
COc1ccc(NC(=S)NC(=O)CC(C)C)c(OC)c1 | -14.2 | i | -0.9 | 0.312 | -0.1 | 1.0 | ·
O=C(Cn1c2ccc(F)cc2c2nc3n(c(=O)c21)CCS3)Nc1ccc(Cl)cc1F | 60.7* | i | -8.6 | -0.555 | 1.8 | 2.8 | i
Cc1ccccc1-c1ncc(CN2CCN(C3CCCC3)C(CCO)C2)cn1 (configuration not stated) | 8.2 | i | -7.0 | -1.02 | -0.8 | 0.7 | ·
CCC(C)NC(=O)CCC(=O)Nc1ccc2nc(N3CC(C)CC(C)C3)cc(C)c2c1 (configuration not stated) | 52.3* | i | -4.8 | -0.875 | 15.6 | 7.5 | i
CCCn1c(=N)c(C(=O)NCC2CCCO2)cc2c(=O)n3cccc(C)c3nc21 (configuration not stated) | 191.8* | i | -6.5 | -0.637 | -0.7 | -1.3 | ·
CCN(CC)C(=O)c1ccc(Oc2ccc([N+](=O)[O-])cc2Cl)cc1 | -18.9 | i | -48.9 | 0.229 | -0.5 | 0.4 | ·
O=C(NC(=C(Cl)Cl)S(=O)(=O)c1ccc(Cl)cc1)c1ccccc1 | -1.4 | · | 9.7 | 0.769 | -0.8 | -23.2 | ·
COc1cccc(NC(=O)Cn2c(=O)c3c(ncn3Cc3ccccc3)n(Cc3ccccc3)c2=O)c1 | -11.2 | i | -9.9 | 0.691 | 0.9 | -5.2 | ·
N#Cc1c(-c2ccncc2)c2c([nH]c1=O)-c1ccccc1OC2 | 69.7* | · | -8.0 | -0.466 | 1.7 | 0.7 | i
CCOC(=O)C(C(=O)OCC)[C@@H]1CS(=O)(=O)C[C@H]1C(C(=O)OCC)C(=O)OCC | -0.7 | i | -12.4 | 0.509 | -0.9 | 1.0 | ·
CCOC(=O)c1c(C)n(C)c2ccc(OC)c(NC(=O)CCN3CCSCC3)c12 | -0.2 | i | -14.4 | -0.671 | 0.3 | -0.2 | ·
O=C(Nc1cnn(C23CC4CC(CC(C4)C2)C3)c1)c1cnn2c(C(F)(F)F)cc(-c3ccco3)nc12 | 81.3* | i | -13.1 | 2.08 | 1.4 | -4.9 | +
CCOC(=O)c1ccc(NC(=O)Cn2ncc(Cl)c(Cl)c2=O)cc1 | 58.7* | + | 10.3 | -4.15* | -1.1 | -13.8 | +
O=C(Cc1csc(N2CCOCC2)n1)N/N=C/c1ccc(O)c(O)c1O | 65.5* | i | -31.9 | -0.662 | 2.7 | -2.4 | i
Cc1ccc(-n2nc(-c3ccco3)cc2C(=O)O)c(C)c1 | 55.1* | i | 7.4 | 0.256 | -0.5 | -1.3 | i
Cc1c(N(C)C(=O)c2ccco2)c(=O)n(-c2ccccc2)n1C | 4.9 | i | -11.1 | 0.16 | -0.9 | -1.5 | ·
